Results: ChEMBL document CHEMBL3867423, “New imidazolidineiminothione derivatives: Synthesis, spectral characterization and evaluation of antitumor, antiviral, antibacterial and antifungal activities” (Eur J Med Chem, 2016)
≈ marks a conversion by molar mass, not a printed value.

Key:
Hepatovirus A = test: Antiviral activity against Hepatitis A virus infected in African green monkey Vero cells by plaque formation assay; assay type: functional; design: concentration or dose not given beside the values
[1] = Cytotoxicity against human HepG2 cells assessed as decrease in cell viability after 48 hrs by SRB assay; assay type: functional, cell-based
Method in brief: (§1)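 SRB assay. Cells seeded at 10⁴ per well and allowed to attach for 24 h. Exposed to 0, 5, 12.5, 25 and 50 µg/mL, triplicate wells per dose, for 48 h at 37 °C in 5% CO₂. Cells fixed and SRB-stained; excess dye removed with acetic acid, bound dye recovered in Tris-EDTA and read on an ELISA reader. IC50 read from the surviving-fraction curve.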

[2] = Cytotoxicity against human MCF7 cells assessed as decrease in cell viability after 48 hrs by SRB assay; assay type: functional, cell-based; design: unit not given here; method in brief: as §1
[3] = Cytotoxicity against human HCT116 cells assessed as decrease in cell viability after 48 hrs by SRB assay; assay type: functional, cell-based; settings: hct-116; method in brief: as §1
[4] = Cytotoxicity against human PC3 cells assessed as decrease in cell viability after 48 hrs by SRB assay; assay type: functional, cell-based; settings: pc-3; method in brief: as §1
Human alphaherpesvirus 1 = test: Antiviral activity against HSV1 infected in African green monkey Vero cells by plaque formation assay; assay type: functional; design: concentration or dose not given beside the values
Coxsackievirus B4 = test: Antiviral activity against human Coxsackie virus B4 infected in African green monkey Vero cells by plaque formation assay; assay type: functional; design: concentration or dose not given beside the values
Micrococcus luteus [5] = test: Antibacterial activity against Micrococcus luteus ATCC 10240 at 5 mg after 24 hrs by agar well diffusion assay; assay type: functional; settings: ATCC 10240, 24 h, read-out: DIZ
Method in brief: (§2)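 Agar well diffusion. 100 µL inoculum (1×10⁸ CFU/mL bacteria, 1×10⁶ CFU/mL yeast) spread on nutrient agar (bacteria) or Sabouraud dextrose agar (fungi). 10 mm wells loaded with 100 µL of 5 mg/mL compound in DMSO. DMSO as negative control. Erythromycin (bacteria) or […] (fungi) at 5 mg/ml as standards. Plates incubated 24 h at 37 °C. Inhibition zone diameter (mm) measured, mean of triplicate.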

Bacillus subtilis = test: Antibacterial activity against Bacillus subtilis NCTC 10400 at 5 mg after 24 hrs by agar well diffusion assay; assay type: functional; settings: NCTC 10400, 24 h, read-out: DIZ; method in brief: as §2
Bacillus pumilus [6] = test: Antibacterial activity against Bacillus pumilus at 5 mg after 24 hrs by agar well diffusion assay; assay type: functional; settings: read-out: DIZ; method in brief: as §2
Pseudomonas aeruginosa [7] = test: Antibacterial activity against Pseudomonas aeruginosa ATCC 25619 at 5 mg after 24 hrs by agar well diffusion assay; assay type: functional; settings: ATCC 25619, 24 h, read-out: DIZ; method in brief: as §2
Escherichia coli = test: Antibacterial activity against Escherichia coli ATCC 10536 at 5 mg after 24 hrs by agar well diffusion assay; assay type: functional; settings: ATCC 10536, 24 h, read-out: DIZ; method in brief: as §2
Micrococcus luteus [8] = test: Antibacterial activity against Sarcina lutea at 5 mg after 24 hrs by agar well diffusion assay; assay type: functional; settings: read-out: DIZ; method in brief: as §2
Candida albicans [9] = test: Antifungal activity against Candida albicans IMRU 3669 at 5 mg after 24 hrs by agar well diffusion assay; assay type: functional; settings: IMRU 3669, 24 h, read-out: DIZ; method in brief: as §2
Aspergillus niger = test: Antifungal activity against Aspergillus niger at 5 mg after 24 hrs by agar well diffusion assay; assay type: functional; settings: read-out: DIZ; method in brief: as §2
[10] = Antifungal activity against Penicillium chrysogenum at 5 mg after 24 hrs by agar well diffusion assay; assay type: functional; method in brief: as §2
Pseudomonas aeruginosa [11] = test: Antibacterial activity against Pseudomonas aeruginosa ATCC 25619 after 24 hrs by two-fold serial dilution method; assay type: functional; settings: ATCC 25619, 24 h
Method in brief: (§3)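 Two-fold serial dilutions of DMSO stock in adjusted Mueller-Hinton broth, final 100 to 0.78 µg/ml. Bacteria pre-grown in nutrient broth, fungi in malt extract broth (48 h). Each 5 ml tube given 0.1 ml inoculum (1×10⁸ CFU/ml bacteria, 1×10⁶ CFU/ml fungi), incubated 37 °C 24 h. MIC taken as lowest concentration with no growth; triplicate, averaged.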

Micrococcus luteus [12] = test: Antibacterial activity against Sarcina lutea after 24 hrs by two-fold serial dilution method; assay type: functional; method in brief: as §3
Bacillus pumilus [13] = test: Antibacterial activity against Bacillus pumilus after 24 hrs by two-fold serial dilution method; assay type: functional; method in brief: as §3
Micrococcus luteus [14] = test: Antibacterial activity against Micrococcus luteus ATCC 10240 after 24 hrs by two-fold serial dilution method; assay type: functional; settings: ATCC 10240, 24 h; method in brief: as §3
Candida albicans [15] = test: Antifungal activity against Candida albicans IMRU 3669 after 24 hrs by two-fold serial dilution method; assay type: functional; settings: IMRU 3669, 24 h; method in brief: as §3

SMILES	Activity (Hepatovirus A)	IC50 [1]	IC50 [2]	IC50 [3]	IC50 [4]	Activity (Human alphaherpesvirus 1)	Activity (Coxsackievirus B4)	zone of inhibition at 5000 µg/disc (Micrococcus luteus [5])	zone of inhibition at 5000 µg/disc (Bacillus subtilis)	zone of inhibition at 5000 µg/disc (Bacillus pumilus [6])	zone of inhibition at 5000 µg/disc (Pseudomonas aeruginosa [7])	zone of inhibition at 5000 µg/disc (Escherichia coli)	zone of inhibition at 5000 µg/disc (Micrococcus luteus [8])	zone of inhibition at 5000 µg/disc (Candida albicans [9])	zone of inhibition at 5000 µg/disc (Aspergillus niger)	inhibition zone (IZ) [10]	MIC (Pseudomonas aeruginosa [11])	MIC (Micrococcus luteus [12])	MIC (Bacillus pumilus [13])	MIC (Micrococcus luteus [14])	other results
CSc1ccc(N2C(=N)C(=S)N(c3cc(Cl)cc(Cl)c3)C2=O)cc1	0%	0.029 µg	0.018	0.031 µg	0.049 µg	3.4%	0%	18 mm	24 mm	25 mm	21 mm	23 mm	26 mm	25 mm	19 mm	20 mm	0.78 µg/mL (≈ 1.97 µM)	6.25 µg/mL (≈ 15.8 µM)	6.25 µg/mL (≈ 15.8 µM)	6.25 µg/mL (≈ 15.8 µM)	MIC (Candida albicans [15]): 6.25 µg/mL (≈ 15.8 µM)
COc1ccc(N2C(=N)C(=S)N(c3cc(OC)ccc3OC)C2=O)cc1	60.1%	0.032 µg	0.031	0.051 µg	0.051 µg	42%	0%	17 mm	28 mm	23 mm	26 mm	28 mm	27 mm	29 mm	19 mm	20 mm	0.78 µg/mL (≈ 2.1 µM)	6.25 µg/mL (≈ 16.8 µM)	3.12 µg/mL (≈ 8.4 µM)	6.25 µg/mL (≈ 16.8 µM)	MIC (Candida albicans [15]): 6.25 µg/mL (≈ 16.8 µM)
COc1ccc(OC)c(N2C(=O)N(c3ccc(SC)cc3)C(=N)C2=S)c1	0%	0.029 µg	0.028	0.05 µg	0.047 µg	85.7%	18.5%	17 mm	29 mm	20 mm	25 mm	29 mm	31 mm	27 mm	20 mm	22 mm	0.78 µg/mL (≈ 2.01 µM)	6.25 µg/mL (≈ 16.1 µM)	6.25 µg/mL (≈ 16.1 µM)	6.25 µg/mL (≈ 16.1 µM)	MIC (Candida albicans [15]): 6.25 µg/mL (≈ 16.1 µM)
